Drawing on ChEMBL document CHEMBL1667773, “Synthesis and antifungal activity of furo[2,3-f]quinolin-5-ols” (2011), this text covers MIC for 23 molecules.

In one assay the test system is Cryptococcus neoformans. Put plainly: Antifungal activity against Cryptococcus neoformans KCCM 50564 after 1 day by twofold broth dilution method. Particulars: KCCM 50564, 24 h. In general terms: Dilution methods test growth across graded concentrations, often in twofold steps.
In another assay the test system is Candida albicans. Put plainly: Antifungal activity against Candida albicans KCCM 50235 after 1 day by twofold broth dilution method. Format: functional. Particulars: KCCM 50235, 24 h. The essentials: (§1)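 Candida strains were tested by twofold serial broth dilution in modified Sabouraud dextrose broth at roughly 1 × 10⁵ cells/mL, held at 37 °C and read after one day. MIC was taken as the lowest agent concentration, against fluconazole and 5-fluorocytosine standards.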

The subject of a further assay is Candida tropicalis. Briefly: Antifungal activity against Candida tropicalis KCCM 50662 after 1 day by twofold broth dilution method. Conditions: KCCM 50662, 24 h. In kind it is functional. A digest of the protocol:
as §1

A further assay relates to Aspergillus niger. Briefly: Antifungal activity against Aspergillus niger KCTC 1231 after 2 days by twofold broth dilution method. Conditions: KCTC 1231, 48 h. Format: functional. The essentials: (§2)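 Twofold broth dilution in modified Sabouraud dextrose broth. Inoculum about 1 × 10⁵ cells/mL. Incubated at 37 °C and read after two days. MIC taken as the lowest concentration of agent tested, with fluconazole and 5-fluorocytosine as reference agents.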

The next assay has as its system Aspergillus flavus. Put plainly: Antifungal activity against Aspergillus flavus KCCM 11899 after 2 days by twofold broth dilution method. Format: functional. Particulars: KCCM 11899, 48 h. The essentials:
as §2

A further assay relates to Pichia kudriavzevii. Briefly: Antifungal activity against Candida krusei KCCM 11655 after 1 day by twofold broth dilution method. Format: functional. Conditions: KCCM 11655, 24 h. A digest of the protocol:
as §1

Values after ≈ are worked out from the molar mass of the structure shown. A value given as a limit tells only on which side of the number the result lay.

As to `CCOC(=O)c1c(N)oc2c1c(Br)c(O)c1ncccc12`, the MIC – broadly, the least concentration at which growth counts as inhibited – against Cryptococcus neoformans worked out at 25 µg/mL (≈ 71.2 µM); against Candida albicans, 12.5 µg/mL (≈ 35.6 µM); in the assay on Candida tropicalis it was 6.3 µg/mL (≈ 17.9 µM); against Aspergillus niger, 6.3 µg/mL (≈ 17.9 µM); with Aspergillus flavus it was 6.3 µg/mL (≈ 17.9 µM); in the assay on Pichia kudriavzevii it was 6.3 µg/mL (≈ 17.9 µM).

As for `CCOC(=O)c1c(N)oc2c1c(Cl)c(O)c1ncccc12`, the MIC is 25 µg/mL (≈ 81.5 µM) with Cryptococcus neoformans; greater than 50 µg/mL in the assay with Candida albicans; 50 µg/mL (≈ 163 µM) against Candida tropicalis; greater than 50 µg/mL against Aspergillus niger; greater than 50 µg/mL against Aspergillus flavus; 6.3 µg/mL (≈ 20.5 µM) against Pichia kudriavzevii.

Turning to `COC(=O)c1c(N)oc2c1c(Br)c(O)c1ncccc12`, the MIC with Cryptococcus neoformans was determined as 12.5 µg/mL (≈ 37.1 µM); against Candida albicans it was 50 µg/mL (≈ 148 µM); against Candida tropicalis, 6.3 µg/mL (≈ 18.7 µM); against Aspergillus niger, 25 µg/mL (≈ 74.2 µM); in the assay with Aspergillus flavus it was 25 µg/mL (≈ 74.2 µM); against Pichia kudriavzevii, 25 µg/mL (≈ 74.2 µM).

Regarding `COC(=O)c1c(N)oc2c1c(C)c(O)c1ncccc12`, the MIC in the assay on Cryptococcus neoformans amounted to 25 µg/mL (≈ 91.8 µM); with Candida albicans it was 0.8 µg/mL (≈ 2.94 µM); in the assay with Candida tropicalis, 6.3 µg/mL (≈ 23.1 µM); against Aspergillus niger, 12.5 µg/mL (≈ 45.9 µM); in the assay on Aspergillus flavus, 3.2 µg/mL (≈ 11.8 µM); in the assay with Pichia kudriavzevii, 25 µg/mL (≈ 91.8 µM).

Turning to `CCOC(=O)c1c(N)oc2c1c(C)c(O)c1ncccc12`, the MIC against Cryptococcus neoformans is 12.5 µg/mL (≈ 43.7 µM); in the assay on Candida albicans, 6.3 µg/mL (≈ 22 µM); in the assay on Candida tropicalis, 25 µg/mL (≈ 87.3 µM); against Aspergillus niger, greater than 50 µg/mL; with Aspergillus flavus it was 12.5 µg/mL (≈ 43.7 µM); in the assay with Pichia kudriavzevii, 25 µg/mL (≈ 87.3 µM).

For `CCOC(=O)c1c(N)oc2c1c(Sc1cccc(F)c1)c(O)c1ncccc12`, the MIC against Cryptococcus neoformans amounted to 50 µg/mL (≈ 125 µM); against Candida albicans it was 50 µg/mL (≈ 125 µM); in the assay with Candida tropicalis, 50 µg/mL (≈ 125 µM); against Aspergillus niger it was 25 µg/mL (≈ 62.7 µM); against Aspergillus flavus it was 12.5 µg/mL (≈ 31.4 µM); against Pichia kudriavzevii, 50 µg/mL (≈ 125 µM).

As for `CCOC(=O)c1c(N)oc2c1c(Sc1ccc(F)cc1)c(O)c1ncccc12`, the MIC was determined as 50 µg/mL (≈ 125 µM) in the assay with Cryptococcus neoformans; 50 µg/mL (≈ 125 µM) with Candida albicans; 50 µg/mL (≈ 125 µM) in the assay with Candida tropicalis; 50 µg/mL (≈ 125 µM) against Aspergillus niger; 6.3 µg/mL (≈ 15.8 µM) against Aspergillus flavus; 50 µg/mL (≈ 125 µM) against Pichia kudriavzevii.

As to `CCOC(=O)c1c(N)oc2c1c(Sc1ccc(Br)cc1)c(O)c1ncccc12`, the MIC against Cryptococcus neoformans worked out at 25 µg/mL (≈ 54.4 µM); in the assay on Candida albicans, 1.6 µg/mL (≈ 3.48 µM); against Candida tropicalis it was 0.8 µg/mL (≈ 1.74 µM); against Aspergillus niger, 1.6 µg/mL (≈ 3.48 µM); in the assay on Aspergillus flavus it was 0.8 µg/mL (≈ 1.74 µM); with Pichia kudriavzevii it was 1.6 µg/mL (≈ 3.48 µM).

On to `CCOC(=O)c1c(N)oc2c1c(Sc1ccc(Cl)cc1)c(O)c1ncccc12`, for which the MIC in the assay with Cryptococcus neoformans was 25 µg/mL (≈ 60.3 µM); against Candida albicans, 0.8 µg/mL (≈ 1.93 µM); against Candida tropicalis it was 0.8 µg/mL (≈ 1.93 µM); in the assay with Aspergillus niger it was 3.2 µg/mL (≈ 7.71 µM); with Aspergillus flavus it was 3.2 µg/mL (≈ 7.71 µM); against Pichia kudriavzevii it was 1.6 µg/mL (≈ 3.86 µM).

For the molecule `CCOC(=O)c1c(N)oc2c1c(Sc1ccccc1)c(O)c1ncccc12`, the MIC in the assay on Cryptococcus neoformans turned out to be 25 µg/mL (≈ 65.7 µM); against Candida albicans it was 3.2 µg/mL (≈ 8.41 µM); against Candida tropicalis, 1.6 µg/mL (≈ 4.21 µM); against Aspergillus niger it was 3.2 µg/mL (≈ 8.41 µM); against Aspergillus flavus it was 3.2 µg/mL (≈ 8.41 µM); with Pichia kudriavzevii it was 3.2 µg/mL (≈ 8.41 µM).

As to `CCOC(=O)c1c(N)oc2c1c(Sc1ccc(F)c(F)c1)c(O)c1ncccc12`, the MIC came to 50 µg/mL (≈ 120 µM) against Cryptococcus neoformans; 0.8 µg/mL (≈ 1.92 µM) against Candida albicans; 1.6 µg/mL (≈ 3.84 µM) against Candida tropicalis; 1.6 µg/mL (≈ 3.84 µM) against Aspergillus niger; 1.6 µg/mL (≈ 3.84 µM) against Aspergillus flavus; 1.6 µg/mL (≈ 3.84 µM) against Pichia kudriavzevii.

`CCOC(=O)c1c(N)oc2c1c(Sc1cccc(C)c1)c(O)c1ncccc12`: the MIC with Cryptococcus neoformans was 3.2 µg/mL (≈ 8.11 µM); with Candida albicans it was 12.5 µg/mL (≈ 31.7 µM); against Candida tropicalis, 25 µg/mL (≈ 63.4 µM); in the assay on Aspergillus niger it was 25 µg/mL (≈ 63.4 µM); in the assay with Aspergillus flavus, 12.5 µg/mL (≈ 31.7 µM); against Pichia kudriavzevii it was 25 µg/mL (≈ 63.4 µM).

As for `CCOC(=O)c1c(N)oc2c1c(Sc1ccc(C)c(C)c1)c(O)c1ncccc12`, the MIC against Cryptococcus neoformans stood at 12.5 µg/mL (≈ 30.6 µM); in the assay with Candida albicans, 25 µg/mL (≈ 61.2 µM); against Candida tropicalis, 12.5 µg/mL (≈ 30.6 µM); against Aspergillus niger, 12.5 µg/mL (≈ 30.6 µM); in the assay on Aspergillus flavus, 6.3 µg/mL (≈ 15.4 µM); in the assay on Pichia kudriavzevii, 25 µg/mL (≈ 61.2 µM).

Consider `CCOC(=O)c1c(N)oc2c1c(Sc1ccc(O)cc1)c(O)c1ncccc12`, for which the MIC with Cryptococcus neoformans amounted to 12.5 µg/mL (≈ 31.5 µM); in the assay on Candida albicans it was 12.5 µg/mL (≈ 31.5 µM); against Candida tropicalis it was 6.3 µg/mL (≈ 15.9 µM); in the assay with Aspergillus niger it was 3.2 µg/mL (≈ 8.07 µM); against Aspergillus flavus, 25 µg/mL (≈ 63.1 µM); against Pichia kudriavzevii, 25 µg/mL (≈ 63.1 µM).

As to `CCOC(=O)c1c(N)oc2c1c(Sc1ccc(OC)cc1)c(O)c1ncccc12`, the minimum inhibitory concentration (MIC) was 25 µg/mL (≈ 60.9 µM) against Cryptococcus neoformans; 6.3 µg/mL (≈ 15.3 µM) in the assay with Candida albicans; 6.3 µg/mL (≈ 15.3 µM) in the assay on Candida tropicalis; 3.2 µg/mL (≈ 7.8 µM) in the assay with Aspergillus niger; 12.5 µg/mL (≈ 30.5 µM) against Aspergillus flavus; 6.3 µg/mL (≈ 15.3 µM) with Pichia kudriavzevii.

Consider `CCOC(=O)c1c(N)oc2c1c(Sc1ccc(C)cc1)c(O)c1ncccc12`, for which the MIC in the assay on Cryptococcus neoformans was 12.5 µg/mL (≈ 31.7 µM); with Candida albicans, 6.3 µg/mL (≈ 16 µM); with Candida tropicalis it was 12.5 µg/mL (≈ 31.7 µM); with Aspergillus niger, 3.2 µg/mL (≈ 8.11 µM); against Aspergillus flavus, 50 µg/mL (≈ 127 µM); against Pichia kudriavzevii, 50 µg/mL (≈ 127 µM).

As to `CCOC(=O)c1c(N)oc2c1c(Sc1cccc(Cl)c1)c(O)c1ncccc12`, the MIC stood at 1.6 µg/mL (≈ 3.86 µM) in the assay on Cryptococcus neoformans; 6.3 µg/mL (≈ 15.2 µM) with Candida albicans; 12.5 µg/mL (≈ 30.1 µM) with Candida tropicalis; 3.2 µg/mL (≈ 7.71 µM) against Aspergillus niger; 12.5 µg/mL (≈ 30.1 µM) with Aspergillus flavus; 6.3 µg/mL (≈ 15.2 µM) against Pichia kudriavzevii.

Take `CCOC(=O)c1c(N)oc2c1c(SC)c(O)c1ncccc12`: the MIC against Cryptococcus neoformans came out at 6.3 µg/mL (≈ 19.8 µM); in the assay with Candida albicans, 12.5 µg/mL (≈ 39.3 µM); in the assay with Candida tropicalis, 12.5 µg/mL (≈ 39.3 µM); with Aspergillus niger, 50 µg/mL (≈ 157 µM); in the assay on Aspergillus flavus, 50 µg/mL (≈ 157 µM); in the assay with Pichia kudriavzevii, 50 µg/mL (≈ 157 µM).

Turning to `CCOC(=O)c1c(N)oc2c1c(SCC)c(O)c1ncccc12`, the MIC in the assay on Cryptococcus neoformans is greater than 50 µg/mL; against Candida albicans, 50 µg/mL (≈ 150 µM); against Candida tropicalis, 25 µg/mL (≈ 75.2 µM); in the assay with Aspergillus niger, 25 µg/mL (≈ 75.2 µM); with Aspergillus flavus it was 6.3 µg/mL (≈ 19 µM); in the assay with Pichia kudriavzevii, greater than 50 µg/mL.

In the case of `Cc1ccc2cccnc2c1[N+](=O)[O-]`, the minimal inhibitory concentration (MIC) against Cryptococcus neoformans was 50 µg/mL (≈ 266 µM); in the assay on Candida albicans it was greater than 50 µg/mL; in the assay on Candida tropicalis, greater than 50 µg/mL; in the assay with Aspergillus niger, greater than 50 µg/mL; in the assay with Aspergillus flavus, greater than 50 µg/mL; against Pichia kudriavzevii, greater than 50 µg/mL.

Consider `Nc1ccc(O)c2ncccc12`, for which the MIC is greater than 50 µg/mL with Cryptococcus neoformans; 50 µg/mL (≈ 312 µM) against Candida albicans; 50 µg/mL (≈ 312 µM) against Candida tropicalis; 50 µg/mL (≈ 312 µM) in the assay on Aspergillus niger; greater than 50 µg/mL with Aspergillus flavus; greater than 50 µg/mL with Pichia kudriavzevii.

As for `OC(Cn1cncn1)(Cn1cncn1)c1ccc(F)cc1F` [FLUCONAZOLE], the MIC was 6.3 µg/mL (≈ 20.6 µM) against Cryptococcus neoformans; 50 µg/mL (≈ 163 µM) with Candida albicans; 6.3 µg/mL (≈ 20.6 µM) against Candida tropicalis; 12.5 µg/mL (≈ 40.8 µM) in the assay on Aspergillus niger; 25 µg/mL (≈ 81.6 µM) against Aspergillus flavus; 12.5 µg/mL (≈ 40.8 µM) with Pichia kudriavzevii.

For the molecule `Nc1nc(=O)[nH]cc1F` [FLUCYTOSINE], the MIC was determined as 6.3 µg/mL (≈ 48.8 µM) against Cryptococcus neoformans; 3.2 µg/mL (≈ 24.8 µM) with Candida albicans; 3.2 µg/mL (≈ 24.8 µM) against Candida tropicalis; 3.2 µg/mL (≈ 24.8 µM) against Aspergillus niger; 1.6 µg/mL (≈ 12.4 µM) in the assay with Aspergillus flavus; 3.2 µg/mL (≈ 24.8 µM) in the assay on Pichia kudriavzevii.
